# Columns and labels:
# Adenosine receptor A1 = molecular target: T1, Adenosine receptor A1 (Homo sapiens, UniProt P30542); test: Displacement of [3H]DPCPX from human cloned adenosine A1 receptor expressed in CHO cells; format: cell-based
# T1 sequence (P30542 whole entry): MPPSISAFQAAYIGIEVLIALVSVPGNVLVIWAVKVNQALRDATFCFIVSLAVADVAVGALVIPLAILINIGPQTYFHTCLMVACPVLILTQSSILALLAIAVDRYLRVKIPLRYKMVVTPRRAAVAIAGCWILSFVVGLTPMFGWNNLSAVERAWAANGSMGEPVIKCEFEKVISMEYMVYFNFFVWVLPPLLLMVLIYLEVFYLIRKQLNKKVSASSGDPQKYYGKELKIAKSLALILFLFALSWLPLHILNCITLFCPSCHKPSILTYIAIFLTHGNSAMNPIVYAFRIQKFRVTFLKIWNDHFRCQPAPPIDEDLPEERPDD
# Adenosine receptor A3 [1] = molecular target: T2, Adenosine receptor A3 (Homo sapiens, UniProt P0DMS8); test: Displacement of [3H]NECA from human cloned adenosine A3 receptor expressed in human HeLa cells; format: cell-based
# HeLa [2] = test: Selectivity index, ratio of Ki for human cloned adenosine A2A receptor expressed in human HeLa cells to Ki for human cloned adenosine A2B receptor expressed in HEK293 cells; format: cell-based
# In short: (§1)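 SI is the ratio of Ki values. […] A1 in CHO cells: [3H]DPCPX 2 nM. A2A in HeLa cells: [3H]ZM241385 3 nM. A2B in HEK-293 cells: [3H]DPCPX 25 nM. A3 in HeLa cells: [3H]NECA 30 nM. Filtration and scintillation counting.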
# Adenosine receptor A2b [3] = molecular target: T3, Adenosine receptor A2b (Homo sapiens, UniProt P29275); test: Displacement of [3H]DPCPX from human cloned adenosine A2B receptor expressed in HEK293 cells; format: cell-based
# T3 sequence (P29275 whole entry): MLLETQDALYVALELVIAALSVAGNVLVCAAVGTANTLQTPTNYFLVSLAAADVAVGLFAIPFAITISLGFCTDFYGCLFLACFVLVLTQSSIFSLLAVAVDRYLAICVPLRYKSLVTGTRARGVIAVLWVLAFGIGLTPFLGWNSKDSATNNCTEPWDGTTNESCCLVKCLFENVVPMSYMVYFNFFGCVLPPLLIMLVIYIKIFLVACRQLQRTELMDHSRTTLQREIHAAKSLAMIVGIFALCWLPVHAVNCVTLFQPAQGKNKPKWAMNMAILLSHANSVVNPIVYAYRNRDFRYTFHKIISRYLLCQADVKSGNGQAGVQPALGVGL
# Adenosine receptor A2a [4] = molecular target: T4, Adenosine receptor A2a (Homo sapiens, UniProt P29274); test: Displacement of [3H]ZM241385 from human cloned adenosine A2A receptor expressed in human HeLa cells; format: cell-based
# Adenosine receptor A3 [5] = molecular target: T2, Adenosine receptor A3; test: Displacement of [3H]NECA from human cloned adenosine A3 receptor expressed in human HeLa cells at 1 uM; format: cell-based
# [6] = Methanol-water partition coefficient, log K by RP-HPLC; format: physicochemical
# In short: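 Reverse-phase HPLC with water–methanol 40/60 (v/v) mobile phase at 1.0 ml/min; dead time from KI in methanol; retention times in minutes; log k from capacity factor taken as lipophilicity index.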
# [7] = Solubility in 50 mM Tris/HCl buffer at pH 7.4 by turbidimetric method; format: physicochemical
# In short: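 DMSO stock added stepwise (about 14 additions) to 50 mM Tris/HCl pH 7.4 at room temperature, final DMSO below 5%; precipitation detected as UV absorbance rise at 600–800 nm; solubility limit from bilinear fit of absorbance versus DMSO.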
# HEK293 = test: Selectivity index, ratio of Ki for human cloned adenosine A1 receptor expressed in CHO cells to Ki for human cloned adenosine A2B receptor expressed in HEK293 cells; format: cell-based; in short: as §1
# Adenosine receptor A2a [8] = molecular target: Adenosine receptor A2a (Rattus norvegicus, UniProt P30543); test: Antagonist activity at adenosine A2A receptor in Sprague-Dawley rat aorta assessed as inhibition of phenylephrine-induced contraction; format: functional, tissue-based; details: read-out: pA2 (converted)
# In short: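 Aorta from male Sprague-Dawley rats (200–250 g), cut into 4 mm rings in Krebs solution at 37 °C with carbogen, 2 g basal tension, stabilised 60 min. Rings were contracted with phenylephrine, then antagonist was incubated for 30 min before cumulative NECA relaxation curves. pA2 = log((EC50'/EC50) − 1) − log C, from NECA EC50 with and without antagonist.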
# Adenosine receptor A2b [9] = molecular target: T5, Adenosine receptor A2b (Rattus norvegicus, UniProt P29276); test: Antagonist activity at adenosine A2B receptor in Wistar-Kyoto rat distal colon; details: read-out: pA2 (converted)
# T5 sequence (P29276 whole entry): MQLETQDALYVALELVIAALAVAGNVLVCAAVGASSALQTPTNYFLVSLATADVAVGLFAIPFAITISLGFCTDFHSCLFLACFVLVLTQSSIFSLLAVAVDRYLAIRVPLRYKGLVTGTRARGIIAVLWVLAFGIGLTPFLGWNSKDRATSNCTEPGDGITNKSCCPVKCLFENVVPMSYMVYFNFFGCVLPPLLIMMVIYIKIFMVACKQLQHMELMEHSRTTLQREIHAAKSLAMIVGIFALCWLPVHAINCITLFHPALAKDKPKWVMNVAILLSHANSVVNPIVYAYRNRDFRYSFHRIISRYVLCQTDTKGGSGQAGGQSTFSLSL
# HeLa [10] = test: Selectivity index, ratio of Ki for human cloned adenosine A3 receptor expressed in human HeLa cells to Ki for human cloned adenosine A2B receptor expressed in HEK293 cells; format: cell-based; in short: as §1
# Adenosine receptor A2a [11] = molecular target: T4, Adenosine receptor A2a; test: Displacement of [3H]ZM241385 from human cloned adenosine A2A receptor expressed in human HeLa cells at 1 uM; format: cell-based
# In short: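 HeLa membranes (10 µg) in 50 mM Tris–HCl, 1 mM EDTA, 10 mM MgCl2, 2 U/mL adenosine deaminase, pH 7.4; 3 nM [3H]ZM241385, 25 °C; NECA for nonspecific binding; filtration with 4× ice-cold washes, scintillation counting; percent radioligand displacement at 1 µM.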
# T4 sequence (P29274 whole entry): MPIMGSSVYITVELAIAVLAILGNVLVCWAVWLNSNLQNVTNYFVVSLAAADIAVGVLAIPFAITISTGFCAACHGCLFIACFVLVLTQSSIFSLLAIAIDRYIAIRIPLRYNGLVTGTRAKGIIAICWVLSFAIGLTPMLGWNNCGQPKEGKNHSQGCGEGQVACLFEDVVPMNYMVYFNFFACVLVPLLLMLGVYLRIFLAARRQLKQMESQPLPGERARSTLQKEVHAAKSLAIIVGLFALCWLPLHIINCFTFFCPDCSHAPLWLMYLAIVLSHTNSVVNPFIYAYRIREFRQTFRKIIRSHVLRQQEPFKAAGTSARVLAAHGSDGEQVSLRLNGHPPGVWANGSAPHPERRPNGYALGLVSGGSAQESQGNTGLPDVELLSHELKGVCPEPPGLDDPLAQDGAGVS
# T2 sequence (P0DMS8 whole entry): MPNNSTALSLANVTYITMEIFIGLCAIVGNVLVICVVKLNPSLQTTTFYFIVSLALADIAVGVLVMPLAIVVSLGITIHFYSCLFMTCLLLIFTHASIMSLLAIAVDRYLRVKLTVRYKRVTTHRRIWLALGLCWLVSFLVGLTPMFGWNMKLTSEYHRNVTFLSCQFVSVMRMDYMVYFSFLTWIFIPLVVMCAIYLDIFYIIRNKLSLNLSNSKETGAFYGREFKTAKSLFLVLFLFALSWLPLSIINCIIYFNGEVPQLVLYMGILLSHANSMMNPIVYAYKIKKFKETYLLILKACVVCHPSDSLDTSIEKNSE
# Sequence of Adenosine receptor A2a (Rattus norvegicus, UniProt P30543) (P30543 whole entry): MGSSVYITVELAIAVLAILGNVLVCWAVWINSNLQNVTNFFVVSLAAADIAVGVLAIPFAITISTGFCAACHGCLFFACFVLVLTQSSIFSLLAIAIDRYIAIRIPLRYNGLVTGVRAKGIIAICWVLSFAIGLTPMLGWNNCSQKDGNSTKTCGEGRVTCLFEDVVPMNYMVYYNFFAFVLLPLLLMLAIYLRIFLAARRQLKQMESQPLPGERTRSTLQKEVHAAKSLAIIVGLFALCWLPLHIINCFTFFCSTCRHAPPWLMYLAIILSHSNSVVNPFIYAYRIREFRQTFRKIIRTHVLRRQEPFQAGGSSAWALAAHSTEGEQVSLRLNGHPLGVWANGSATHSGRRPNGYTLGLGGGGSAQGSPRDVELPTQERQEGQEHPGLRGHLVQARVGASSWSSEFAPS
Compound,Ki (Adenosine receptor A2b [3]) [nM],Ki (Adenosine receptor A2a [4]) [nM],Ratio Ki (HeLa [2]),also measured
CCCn1c(=O)c2[nH]c(-c3ccc(S(C)(=O)=O)cc3)c(O)c2n(CCC)c1=O,6.5,28,4.3,Ki (Adenosine receptor A1): 63 nM; Ki (Adenosine receptor A3 [1]): 295 nM
CCCn1c(=O)c2[nH]c(-c3ccc(OCC(=O)Nc4ccc(Br)cc4)cc3)cc2n(CCC)c1=O,,,14,Ki (Adenosine receptor A1): 21 nM; Ki (Adenosine receptor A3 [1]): 199 nM
Cc1ccc(-c2cc3c([nH]2)c(=O)n(C)c(=O)n3C)cc1,457,126,0.28,
CCCn1c(=O)c2c(cc(-c3ccc(C)cc3)n2O)n(CCC)c1=O,589,398,0.66,
CCCn1c(=O)c2[nH]c(-c3ccc(OCC(=O)N4CCN(Cc5ccccc5)CC4)cc3)cc2n(CCC)c1=O,,,42,inhibition (Adenosine receptor A3 [5]): 5%; Ki (Adenosine receptor A1): 43 nM; log K [6]: 0.93; solubility kinetic [7]: 2 µg/mL
Cn1c(=O)c2c(cc(-c3ccccc3)n2O)n(C)c1=O,1660,,,inhibition (Adenosine receptor A2a [11]): 12%
CCCn1c(=O)c2[nH]c(-c3ccccc3)cc2n(CCC)c1=O,229,646,2.8,Ki (Adenosine receptor A1): 34 nM; Ki (Adenosine receptor A3 [1]): 96 nM
CCCn1c(=O)c2[nH]c(-c3ccc(OC)cc3)cc2n(CCC)c1=O,490,199,0.41,log K [6]: 0.71; solubility kinetic [7]: 28 µg/mL
Cn1c(=O)c2[nH]c(-c3ccccc3)c(O)c2n(C)c1=O,288,1470,5.1,
Cc1ccc(-c2cc3c(c(=O)n(C)c(=O)n3C)n2O)cc1,2240,,,inhibition (Adenosine receptor A2a [11]): 8%
CCCn1c(=O)c2c(cc(-c3ccc(OC)cc3)n2O)n(CCC)c1=O,479,631,1.3,
CCCn1c(=O)c2[nH]c(-c3ccc(C)cc3)cc2n(CCC)c1=O,199,631,3.2,log K [6]: 0.97; solubility kinetic [7]: 6 µg/mL
CCCn1c(=O)c2[nH]c(-c3ccc(C(=O)O)cc3)c(O)c2n(CCC)c1=O,338,933,2.8,
Cc1ccc(-c2[nH]c3c(=O)n(C)c(=O)n(C)c3c2O)cc1,513,2450,4.8,
CCCn1c(=O)c2c(cc(-c3ccccc3)n2O)n(CCC)c1=O,676,,,inhibition (Adenosine receptor A3 [5]): 30%; inhibition (Adenosine receptor A2a [11]): 32%; Ki (Adenosine receptor A1): 25 nM

# Second part, led by results:
Ki (Adenosine receptor A2b [3]) [nM],Ki (Adenosine receptor A2a [4]) [nM],Compound,Ratio Ki (HeLa [2]),also measured
64,468,CCCn1c(=O)c2[nH]c(-c3ccc(S(C)(=O)=O)cc3)c(O)c2n(C)c1=O,7.3,inhibition (Adenosine receptor A3 [5]): 7%; Ki (Adenosine receptor A1): 240 nM
1,100,CCCn1c(=O)c2[nH]c(-c3ccc(OCC(=O)Nc4ccc(Br)cc4)cc3)c(O)c2n(CCC)c1=O,100,Ratio Ki (HEK293): 79; Ki (Adenosine receptor A1): 79 nM; Ki (Adenosine receptor A3 [1]): 1290 nM; Kb (Adenosine receptor A2a [8]): 224 nM; Kb (Adenosine receptor A2b [9]): 0.468 nM; Ratio Ki (HeLa [10]): 1290
24,148,CCCn1c(=O)c2[nH]c(-c3ccc(OC)cc3)c(O)c2n(CCC)c1=O,6.2,log K [6]: 0.51; solubility kinetic [7]: 120 µg/mL
182,479,Cn1c(=O)c2[nH]c(-c3ccccc3)cc2n(C)c1=O,2.6,
68,692,Cn1c(=O)c2[nH]c(-c3ccc(S(C)(=O)=O)cc3)c(O)c2n(C)c1=O,10.2,
155,240,CCCn1c(=O)c2c(cc(-c3ccc(N)cc3)n2O)n(CCC)c1=O,1.5,
44,48,CCCn1c(=O)c2[nH]c(-c3ccc(O)cc3)cc2n(CCC)c1=O,1.1,
35,408,CCCn1c(=O)c2[nH]c(-c3ccco3)c(OS(=O)(=O)O)c2n(CCC)c1=O,11.7,
50,145,CCCn1c(=O)c2[nH]c(-c3ccc([N+](=O)[O-])cc3)c(O)c2n(CCC)c1=O,2.9,
115,102,CCCn1c(=O)c2c(cc(-c3ccc(O)cc3)n2O)n(CCC)c1=O,0.89,
54,50,CCCn1c(=O)c2[nH]c(-c3ccccc3)c(O)c2n(CCC)c1=O,0.93,Ki (Adenosine receptor A1): 83 nM; Ki (Adenosine receptor A3 [1]): 182 nM
19,166,CCCn1c(=O)c2[nH]c(-c3ccc(N)cc3)c(O)c2n(CCC)c1=O,8.7,log K [6]: 0.96; solubility kinetic [7]: 30 µg/mL
8.9,162,CCCn1c(=O)c2[nH]c(-c3ccc(N)cc3)cc2n(CCC)c1=O,18.2,log K [6]: 1.21; solubility kinetic [7]: 6 µg/mL
89,89,CCCn1c(=O)c2[nH]c(-c3ccc(C)cc3)c(O)c2n(CCC)c1=O,1,log K [6]: 0.83; solubility kinetic [7]: 30 µg/mL
71,324,CCCn1c(=O)c2[nH]c(-c3ccc(C(C)=O)cc3)c(O)c2n(CCC)c1=O,4.6,
11,118,CCCn1c(=O)c2[nH]c(-c3ccc(O)cc3)c(O)c2n(CCC)c1=O,10.7,
23,104,CCCn1c(=O)c2[nH]c(-c3ccco3)c(O)c2n(CCC)c1=O,4.5,

# — ChEMBL document CHEMBL1142545, “1,3-Dialkyl-8-(hetero)aryl-9-OH-9-deazaxanthines as potent A2B adenosine receptor antagonists: design, synthesis, structure-affinity and structure-selectivity relationships” (Bioorg Med Chem, 2008)
